# Reference: ChEMBL document CHEMBL1772977, “Synthesis and biological evaluation of novel 4-benzylpiperazine ligands for sigma-1 receptor imaging” (Bioorg Med Chem, 2011)
# Legend:
# Thyroid gland [1] = assay: Biodistribution in ICR mouse thyroid at 1 uCi, iv after 60 mins postinjection; format: ADME, organism-based; conditions: in vivo, 1 h
# Outline: (§1)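 Female ICR mice (18–22 g, n = 5) received HPLC-purified radioiodinated tracer by tail vein (0.1 mL, 1 µCi). They were killed by cervical fracture at 15, 30, 60, 120 or 240 min post-injection. Blood and organs were removed, weighed and gamma-counted. Uptake is expressed as %ID/g, mean ± SD, n = 4–5.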
# Spleen [2] = assay: Biodistribution in ICR mouse spleen at 1 uCi, iv after 120 mins postinjection; format: ADME, organism-based; conditions: in vivo, 2 h
# Outline: (§2)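 Female ICR mice (18–22 g, n = 5) received HPLC-purified radiotracer by tail vein (0.1 mL). They were killed by cervical fracture at the stated times. Blood and organs were removed, weighed and gamma-counted. Uptake expressed as percent injected dose per gram of tissue (%ID/g), given as mean with SD.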
# Kidney [3] = assay: Biodistribution in ICR mouse kidney at 1 uCi, iv after 60 mins postinjection; format: ADME, organism-based; conditions: in vivo, 1 h; outline: as §2
# Brain [4] = assay: Biodistribution in ICR mouse brain at 1 uCi, iv after 15 mins postinjection; format: ADME, organism-based; conditions: in vivo, 0.25 h; outline: as §2
# Liver [5] = assay: Biodistribution in ICR mouse liver at 1 uCi, iv after 60 mins postinjection; format: ADME, organism-based; conditions: in vivo, 1 h; outline: as §2
# Heart [6] = assay: Biodistribution in ICR mouse heart at 1 uCi, iv after 30 mins postinjection; format: ADME, organism-based; conditions: in vivo, 0.5 h; outline: as §2
# Thyroid gland [7] = assay: Biodistribution in ICR mouse thyroid at 1 uCi, iv after 120 mins postinjection; format: ADME, organism-based; conditions: in vivo, 2 h; outline: as §1
# Stomach [8] = assay: Biodistribution in ICR mouse stomach at 1 uCi, iv measured per organ after 30 mins postinjection; format: ADME, organism-based; conditions: in vivo, 0.5 h
# Heart [9] = assay: Biodistribution in ICR mouse heart at 1 uCi, iv after 15 mins postinjection; format: ADME, organism-based; conditions: in vivo, 0.25 h; outline: as §2
# Spleen [10] = assay: Biodistribution in ICR mouse spleen at 1 uCi, iv after 240 mins postinjection; format: ADME, organism-based; conditions: in vivo, 4 h; outline: as §2
# Blood [11] = assay: Biodistribution in ICR mouse blood at 1 uCi, iv after 15 mins postinjection; format: ADME, organism-based; conditions: in vivo, 0.25 h; outline: as §2
# Brain [12] = assay: Biodistribution in ICR mouse brain at 1 uCi, iv after 60 mins postinjection; format: ADME, organism-based; conditions: in vivo, 1 h; outline: as §2
# Heart [13] = assay: Biodistribution in ICR mouse heart at 1 uCi, iv after 240 mins postinjection; format: ADME, organism-based; conditions: in vivo, 4 h; outline: as §2
# Liver [14] = assay: Biodistribution in ICR mouse liver at 1 uCi, iv after 120 mins postinjection; format: ADME, organism-based; conditions: in vivo, 2 h; outline: as §2
# Liver [15] = assay: Biodistribution in ICR mouse liver at 1 uCi, iv after 15 mins postinjection; format: ADME, organism-based; conditions: in vivo, 0.25 h; outline: as §2
# Thyroid gland [16] = assay: Biodistribution in ICR mouse thyroid at 1 uCi, iv after 240 mins postinjection; format: ADME, organism-based; conditions: in vivo, 4 h; outline: as §1
# Thyroid gland [17] = assay: Biodistribution in ICR mouse thyroid at 1 uCi, iv after 15 mins postinjection; format: ADME, organism-based; conditions: in vivo, 0.25 h; outline: as §1
# Lung [18] = assay: Biodistribution in ICR mouse lung at 1 uCi, iv after 120 mins postinjection; format: ADME, organism-based; conditions: in vivo, 2 h; outline: as §2
# Kidney [19] = assay: Biodistribution in ICR mouse kidney at 1 uCi, iv after 240 mins postinjection; format: ADME, organism-based; conditions: in vivo, 4 h; outline: as §2
# Muscle tissue [20] = assay: Biodistribution in ICR mouse muscle at 1 uCi, iv after 240 mins postinjection; format: ADME, organism-based; conditions: in vivo, 4 h; outline: as §2
# Muscle tissue [21] = assay: Biodistribution in ICR mouse muscle at 1 uCi, iv after 60 mins postinjection; format: ADME, organism-based; conditions: in vivo, 1 h; outline: as §2
# Spleen [22] = assay: Biodistribution in ICR mouse spleen at 1 uCi, iv after 60 mins postinjection; format: ADME, organism-based; conditions: in vivo, 1 h; outline: as §2
# Kidney [23] = assay: Biodistribution in ICR mouse kidney at 1 uCi, iv after 120 mins postinjection; format: ADME, organism-based; conditions: in vivo, 2 h; outline: as §2
# Kidney [24] = assay: Biodistribution in ICR mouse kidney at 1 uCi, iv after 15 mins postinjection; format: ADME, organism-based; conditions: in vivo, 0.25 h; outline: as §2
# Blood [25] = assay: Biodistribution in ICR mouse blood at 1 uCi, iv after 120 mins postinjection; format: ADME, organism-based; conditions: in vivo, 2 h; outline: as §2
# Lung [26] = assay: Biodistribution in ICR mouse lung at 1 uCi, iv after 15 mins postinjection; format: ADME, organism-based; conditions: in vivo, 0.25 h; outline: as §2
# Stomach [27] = assay: Biodistribution in ICR mouse stomach at 1 uCi, iv measured per organ after 15 mins postinjection; format: ADME, organism-based; conditions: in vivo, 0.25 h
# [28] = 1-Octanol-sodium phosphate buffer distribution coefficient, log D of the compound at pH 7.4; format: physicochemical
# Outline: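 Shake-flask partition of HPLC-purified radiotracer between 1-octanol and 0.05 mol/L sodium phosphate buffer pH 7.4, phases mutually pre-saturated (3 mL each). […] Octanol layer re-distributed until values were consistent. Triplicate, repeated three times.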
# Spleen [29] = assay: Biodistribution in ICR mouse spleen at 1 uCi, iv after 30 mins postinjection; format: ADME, organism-based; conditions: in vivo, 0.5 h; outline: as §2
# Liver [30] = assay: Biodistribution in ICR mouse liver at 1 uCi, iv after 30 mins postinjection; format: ADME, organism-based; conditions: in vivo, 0.5 h; outline: as §2
# Stomach [31] = assay: Biodistribution in ICR mouse stomach at 1 uCi, iv measured per organ after 120 mins postinjection; format: ADME, organism-based; conditions: in vivo, 2 h
# Lung [32] = assay: Biodistribution in ICR mouse lung at 1 uCi, iv after 30 mins postinjection; format: ADME, organism-based; conditions: in vivo, 0.5 h; outline: as §2
# Mus musculus [33] = assay: Biodistribution in ICR mouse small intestine at 1 uCi, iv after 60 mins postinjection; format: ADME, organism-based; conditions: in vivo, 1 h; outline: as §2
# Stomach [34] = assay: Biodistribution in ICR mouse stomach at 1 uCi, iv measured per organ after 60 mins postinjection; format: ADME, organism-based; conditions: in vivo, 1 h; outline: as §1
# Mus musculus [35] = assay: Biodistribution in ICR mouse small intestine at 1 uCi, iv after 15 mins postinjection; format: ADME, organism-based; conditions: in vivo, 0.25 h; outline: as §2
# Muscle tissue [36] = assay: Biodistribution in ICR mouse muscle at 1 uCi, iv after 120 mins postinjection; format: ADME, organism-based; conditions: in vivo, 2 h; outline: as §2
# Spleen [37] = assay: Biodistribution in ICR mouse spleen at 1 uCi, iv after 15 mins postinjection; format: ADME, organism-based; conditions: in vivo, 0.25 h; outline: as §2
# Heart [38] = assay: Biodistribution in ICR mouse heart at 1 uCi, iv after 60 mins postinjection; format: ADME, organism-based; conditions: in vivo, 1 h; outline: as §2
# Brain [39] = assay: Biodistribution in ICR mouse brain at 1 uCi, iv after 240 mins postinjection; format: ADME, organism-based; conditions: in vivo, 4 h; outline: as §2
# Muscle tissue [40] = assay: Biodistribution in ICR mouse muscle at 1 uCi, iv after 15 mins postinjection; format: ADME, organism-based; conditions: in vivo, 0.25 h; outline: as §2
# Brain [41] = assay: Biodistribution in ICR mouse brain at 1 uCi, iv after 120 mins postinjection; format: ADME, organism-based; conditions: in vivo, 2 h; outline: as §2
# Kidney [42] = assay: Biodistribution in ICR mouse kidney at 1 uCi, iv after 30 mins postinjection; format: ADME, organism-based; conditions: in vivo, 0.5 h; outline: as §2
# Heart [43] = assay: Biodistribution in ICR mouse heart at 1 uCi, iv after 120 mins postinjection; format: ADME, organism-based; conditions: in vivo, 2 h; outline: as §2
# Muscle tissue [44] = assay: Biodistribution in ICR mouse muscle at 1 uCi, iv after 30 mins postinjection; format: ADME, organism-based; conditions: in vivo, 0.5 h; outline: as §2
# Blood [45] = assay: Biodistribution in ICR mouse blood at 1 uCi, iv after 240 mins postinjection; format: ADME, organism-based; conditions: in vivo, 4 h; outline: as §2
# Liver [46] = assay: Biodistribution in ICR mouse liver at 1 uCi, iv after 240 mins postinjection; format: ADME, organism-based; conditions: in vivo, 4 h; outline: as §2
# Mus musculus [47] = assay: Biodistribution in ICR mouse small intestine at 1 uCi, iv after 240 mins postinjection; format: ADME, organism-based; conditions: in vivo, 4 h; outline: as §2
# Brain [48] = assay: Biodistribution in ICR mouse brain at 1 uCi, iv after 30 mins postinjection; format: ADME, organism-based; conditions: in vivo, 0.5 h; outline: as §2
# Stomach [49] = assay: Biodistribution in ICR mouse stomach at 1 uCi, iv measured per organ after 240 mins postinjection; format: ADME, organism-based; conditions: in vivo, 4 h
# Blood [50] = assay: Biodistribution in ICR mouse blood at 1 uCi, iv after 60 mins postinjection; format: ADME, organism-based; conditions: in vivo, 1 h; outline: as §2
# Lung [51] = assay: Biodistribution in ICR mouse lung at 1 uCi, iv after 240 mins postinjection; format: ADME, organism-based; conditions: in vivo, 4 h; outline: as §2
# Mus musculus [52] = assay: Biodistribution in ICR mouse small intestine at 1 uCi, iv after 120 mins postinjection; format: ADME, organism-based; conditions: in vivo, 2 h; outline: as §2
# Lung [53] = assay: Biodistribution in ICR mouse lung at 1 uCi, iv after 60 mins postinjection; format: ADME, organism-based; conditions: in vivo, 1 h; outline: as §2
# Mus musculus [54] = assay: Biodistribution in ICR mouse small intestine at 1 uCi, iv after 30 mins postinjection; format: ADME, organism-based; conditions: in vivo, 0.5 h; outline: as §2
# Thyroid gland [55] = assay: Biodistribution in ICR mouse thyroid at 1 uCi, iv after 30 mins postinjection; format: ADME, organism-based; conditions: in vivo, 0.5 h; outline: as §1
# Blood [56] = assay: Biodistribution in ICR mouse blood at 1 uCi, iv after 30 mins postinjection; format: ADME, organism-based; conditions: in vivo, 0.5 h; outline: as §2
structure (smiles),measurement,setting,value
[125I]c1ccc(CN2CCN(Cc3ccc4c(c3)OCO4)CC2)cc1,Drug uptake,Thyroid gland [1],1.53 % ID/g
same,Drug uptake,Spleen [2],4.79 % ID/g
same,Drug uptake,Kidney [3],8.73 % ID/g
same,Drug uptake,Brain [4],5.03 % ID/g
same,Drug uptake,Liver [5],5.68 % ID/g
same,Drug uptake,Heart [6],2.79 % ID/g
same,Drug uptake,Thyroid gland [7],1.4 % ID/g
same,Drug uptake,Stomach [8],2.12 %ID
same,Drug uptake,Heart [9],3.98 % ID/g
same,Drug uptake,Spleen [10],2.83 % ID/g
same,Drug uptake,Blood [11],1.34 % ID/g
same,Drug uptake,Brain [12],4.63 % ID/g
same,Drug uptake,Heart [13],0.75 % ID/g
same,Drug uptake,Liver [14],5.08 % ID/g
same,Drug uptake,Liver [15],9 % ID/g
same,Drug uptake,Thyroid gland [16],1.22 % ID/g
same,Drug uptake,Thyroid gland [17],6.55 % ID/g
same,Drug uptake,Lung [18],4.91 % ID/g
same,Drug uptake,Kidney [19],6.89 % ID/g
same,Drug uptake,Muscle tissue [20],0.72 % ID/g
same,Drug uptake,Muscle tissue [21],1.5 % ID/g
same,Drug uptake,Spleen [22],5.7 % ID/g
same,Drug uptake,Kidney [23],7.82 % ID/g
same,Drug uptake,Kidney [24],12.72 % ID/g
same,Drug uptake,Blood [25],0.77 % ID/g
same,Drug uptake,Lung [26],12.49 % ID/g
same,Drug uptake,Stomach [27],2.32 %ID
same,logD,[28],2.98
same,Drug uptake,Spleen [29],6.53 % ID/g
same,Drug uptake,Liver [30],6.39 % ID/g
same,Drug uptake,Stomach [31],2.54 %ID
same,Drug uptake,Lung [32],8.7 % ID/g
same,Drug uptake,Mus musculus [33],7.45 % ID/g
same,Drug uptake,Stomach [34],1.78 %ID
same,Drug uptake,Mus musculus [35],5.77 % ID/g
same,Drug uptake,Muscle tissue [36],1.06 % ID/g
same,Drug uptake,Spleen [37],6.68 % ID/g
same,Drug uptake,Heart [38],1.71 % ID/g
same,Drug uptake,Brain [39],2.09 % ID/g
same,Drug uptake,Muscle tissue [40],2.35 % ID/g
same,Drug uptake,Brain [41],3.75 % ID/g
same,Drug uptake,Kidney [42],9.65 % ID/g
same,Drug uptake,Heart [43],1.24 % ID/g
same,Drug uptake,Muscle tissue [44],1.78 % ID/g
same,Drug uptake,Blood [45],0.72 % ID/g
same,Drug uptake,Liver [46],3.95 % ID/g
same,Drug uptake,Mus musculus [47],10.95 % ID/g
same,Drug uptake,Brain [48],4.96 % ID/g
same,Drug uptake,Stomach [49],1.68 %ID
same,Drug uptake,Blood [50],0.81 % ID/g
same,Drug uptake,Lung [51],2.69 % ID/g
same,Drug uptake,Mus musculus [52],10.73 % ID/g
same,Drug uptake,Lung [53],6.29 % ID/g
same,Drug uptake,Mus musculus [54],10.21 % ID/g
same,Drug uptake,Thyroid gland [55],2.3 % ID/g
same,Drug uptake,Blood [56],0.88 % ID/g
